System: healthy subjects
Assay: Multiple ascending dose
Format: in vivo, human
Details: all dose levels, n = 20
Outline: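 Subjects on test compound or placebo were domiciled up to 31 days (QD Cohorts 1–2) or 34 days (BID Cohort 3), with a 48-h drug-free follow-up. Monitoring at multiple time points covered adverse events, vital signs, 12-lead ECG with intensive ECG monitoring in all cohorts, and safety labs (serum chemistry, hematology, urinalysis). Data were summarized descriptively by treatment group.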

## O=C(O)COC[C@H]1CC[C@H](COC(=O)N(c2ccccc2)c2ccc(Cl)cc2)CC1 [ralinepag]
Cohort 3, BID
  Abdominal distention, subjects (%): 0
  Abdominal pain, subjects (%): 4 (20%)
  Acne, subjects (%): 2 (10%)
  Application site dermatitis, subjects (%): 0
  Arthralgia, subjects (%): 9 (45%)
  Asthenia, subjects (%): 0
  Back pain, subjects (%): 2 (10%)
  Chapped lips, subjects (%): 2 (10%)
  Chest pain, subjects (%): 1 (5%)
  Chromaturia, subjects (%): 2 (10%)
  Constipation, subjects (%): 1 (5%)
  Decreased appetite, subjects (%): 1 (5.0%)
  Dermatitis contact, subjects (%): 2 (10%)
  Diarrhea, subjects (%): 7 (35%)
  Dizziness, subjects (%): 9 (45%)
  Dry mouth, subjects (%): 2 (10%)
  Eructation, subjects (%): 0
  Fatigue, subjects (%): 3 (15%)
  Feeling hot, subjects (%): 2 (10%)
  Flatulence, subjects (%): 0
  Flushing, subjects (%): 3 (15%)
  Headache, subjects (%): 17 (85%)
  Hordeolum, subjects (%): 0
  Muscle tightness, subjects (%): 2 (10%)
  Muscular weakness, subjects (%): 2 (10%)
  Myalgia, subjects (%): 9 (45%)
  Nausea, subjects (%): 9 (45%)
  Non-cardiac chest pain, subjects (%): 0
  Number of AEs reported: 196
  Ocular hyperemia, subjects (%): 3 (15%)
  Oropharyngeal pain, subjects (%): 1 (5%)
  Pain in extremity, subjects (%): 0
  Pain in jaw, subjects (%): 13 (65%)
  Palpitations, subjects (%): 5 (25%)
  Paraesthesia, subjects (%): 4 (20%)
  Pruritus, subjects (%): 2 (10%)
  Restless leg syndrome, subjects (%): 2 (10%)
  Somnolence, subjects (%): 2 (10%)
  Total (%) subjects with at least one AE: 19 (95.0%)
  Total (%) subjects with at least one SAE: 0 (0%)
  Tremor, subjects (%): 1 (5.0%)
  Vomiting, subjects (%): 3 (15%)
Cohorts 1 and 2, QD
  Abdominal distention, subjects (%): 2 (10%)
  Abdominal pain, subjects (%): 6 (30%)
  Acne, subjects (%): 0
  Application site dermatitis, subjects (%): 6 (30%)
  Arthralgia, subjects (%): 0
  Asthenia, subjects (%): 2 (10%)
  Back pain, subjects (%): 1 (5%)
  Chapped lips, subjects (%): 0
  Chest pain, subjects (%): 1 (5%)
  Chromaturia, subjects (%): 0
  Constipation, subjects (%): 6 (30%)
  Decreased appetite, subjects (%): 4 (20%)
  Dermatitis contact, subjects (%): 0
  Diarrhea, subjects (%): 5 (25%)
  Dizziness, subjects (%): 5 (25%)
  Dry mouth, subjects (%): 0
  Eructation, subjects (%): 3 (15%)
  Fatigue, subjects (%): 2 (10%)
  Feeling hot, subjects (%): 2 (10%)
  Flatulence, subjects (%): 2 (10%)
  Flushing, subjects (%): 7(35%)
  Headache, subjects (%): 19 (95%)
  Hordeolum, subjects (%): 3 (15%)
  Muscle tightness, subjects (%): 0
  Muscular weakness, subjects (%): 1 (5%)
  Myalgia, subjects (%): 6 (30%)
  Nausea, subjects (%): 17 (85%)
  Non-cardiac chest pain, subjects (%): 2 (10%)
  Number of AEs reported: 230
  Ocular hyperemia, subjects (%): 0
  Oropharyngeal pain, subjects (%): 2(10%)
  Pain in extremity, subjects (%): 3 (15%)
  Pain in jaw, subjects (%): 13 (65%)
  Palpitations, subjects (%): 4 (20%)
  Paraesthesia, subjects (%): 1 (5%)
